mIAP act = mouse IAP activation | muIAP, CDP-Star luminescence, 30 min; active compounds read high; 1 = vehicle-only enzyme signal, 0 = enzyme-free wells | activation factor at 10 µM | hit rate 0.24% among 330,000 | AID 2805;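 active means activation factor of at least 2 at 20 µM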
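System: mouse IAP enzyme. Reagent: CDP-Star chemiluminescent phosphatase substrate. Benchmarks: DMSO wells, no-enzyme wells. Times: 30 min enzyme-substrate-compound incubation at room temperature. Detection: luminescence from enzymatic CDP-Star hydrolysis. Doses: test compounds delivered from DMSO solution.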
hIAP inh = human IAP inhibition; P09923; purified IAP, CDP-Star luminescence, 30 min; inhibition, % at 10 µM; hit rate 0.12% among 330,000;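 active means inhibition reaching a set limit with compound at 10 µM in the primary screen, cut at about 35% in these data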;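 further: plate controls were DMSO wells with enzyme for no effect and no-enzyme buffer wells for full effect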
Target sequence (P09923 whole entry, looked up): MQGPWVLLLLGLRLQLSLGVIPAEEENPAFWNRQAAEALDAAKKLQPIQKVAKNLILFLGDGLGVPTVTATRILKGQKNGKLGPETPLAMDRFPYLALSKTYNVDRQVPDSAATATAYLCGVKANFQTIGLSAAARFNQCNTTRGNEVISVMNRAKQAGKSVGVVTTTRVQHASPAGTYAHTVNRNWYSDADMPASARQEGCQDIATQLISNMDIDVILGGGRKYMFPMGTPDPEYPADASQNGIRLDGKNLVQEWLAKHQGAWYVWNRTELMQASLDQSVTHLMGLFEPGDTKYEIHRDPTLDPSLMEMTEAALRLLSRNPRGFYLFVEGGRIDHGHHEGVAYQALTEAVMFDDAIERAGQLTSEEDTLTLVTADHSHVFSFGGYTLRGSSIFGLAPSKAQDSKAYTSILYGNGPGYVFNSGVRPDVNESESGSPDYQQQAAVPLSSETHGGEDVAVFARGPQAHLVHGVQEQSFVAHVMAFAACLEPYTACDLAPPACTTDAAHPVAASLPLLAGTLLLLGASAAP
mIAP block = mouse IAP inhibition | purified mouse IAP, CDP-Star luminescence, 30 min | hit rate 0.2% among 330,000 | inhibition, % at 10 µM | AID 2806;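 active means inhibition of at least 40% at 10 µM in the primary screen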;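 further: plate controls were DMSO with enzyme for no effect and no enzyme wells for full effect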
hIAP act = increases human intestinal alkaline phosphatase activity. AID 2524. hit rate 0.16% among 330,000. purified human IAP, CDP-Star luminescence, 30 min; active compounds read high; 1 = vehicle-only enzyme, 0 = enzyme-free background. activation factor at 10 µM. P09923;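 active means activation factor of the enzyme at least 2-fold when tested at 20 µM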
bIAP inh = intestinal alkaline phosphatase (bovine) inhibition | purified bovine IAP, CDP-star luminescence, 30 min | 190,000 tested, under 10 active | inhibition, % at 20 µM;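 active means over 50% inhibition of intestinal alkaline phosphatase at 20 µM in the single-dose screen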
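System: Purified bovine intestinal alkaline phosphatase (IAP) enzyme | Input: IAP diluted 1/65,000,000 in the well | Also added: CDP-star chemiluminescent phosphatase substrate, 30 µM final | Dosing: 20 µM single dose | Times: Enzyme reaction for 30 min at room temperature | Detection: Luminescence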
bIAP activator = intestinal alkaline phosphatase (bovine) activation. purified bovine IAP, CDP-star luminescence, 30 min; active compounds read high; fold of DMSO-control signal, blank-subtracted. activation factor at 20 µM. hit rate 0.17% among 200,000. AID 1016;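 active means activation factor of 2 or more at 20 µM, a signal rise over negative controls twice the positive control's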
An asterisk follows results filed as active; i = inactive; nt = no result shown. Only some compounds are listed: those with a hit (about 0.79% of all), similar ones and a draw of the others.

SMILES	mIAP act	hIAP inh	mIAP block	hIAP act	bIAP inh	bIAP activator
CCCCCN(C(=O)CCC(=O)OCc1ccc(Cl)cc1Cl)c1c(N)n(CCCC)c(=O)[nH]c1=O	1.2	-12	-16	1.1	nt	nt
Cc1cccc(Nc2nc(-c3ccc(O)c(O)c3)cs2)n1	0.67	20	33	0.81	nt	nt
CCOc1cccc(C(=O)Nc2ccccc2C(=O)N2CCOCC2)c1	1	-8	-2	1.1	nt	nt
Cc1cccc(C2=NN(c3ccccc3)[C@H](CO)[C@H]2c2ccc(Cl)cc2)c1	2*	nt	-101	nt	nt	nt
CN(C(=O)CC1C(=O)NCCN1Cc1ccc(F)c(F)c1)C1CCOCC1 (stereo unspecified)	1	-9	0	1.1	0	1
CCOC(=O)c1c(NC(=O)c2cc3n(n2)C(C(F)(F)F)CC(c2cccs2)N3)sc(C)c1C (stereo unspecified)	1.1	17	-8	0.83	5	0.9
O=C1/C(=C/c2ccc(F)cc2)SC(=S)N1N1CCOCC1	0.96	12	4	0.88	nt	nt
CC(C)NC[C@@H](O)c1ccc(O)c(O)c1	0.57	-5	43*	1.1	11	0.9
COc1ccc(NC(=O)c2ccc3c(=O)n(Cc4ccco4)c(=S)[nH]c3c2)c(OC)c1	0.55	-13	45*	1.1	-12	1.1
S=C(NCC1CCCCC1)Nc1cccnc1	1	11	-1	0.89	5	0.9
COc1ccc(N2C3=C(CC4=C2CCCC4=O)C(=O)CCC3)cc1	0.54	12	46*	0.88	15	0.9
O=C1CCCN1CC(O)CS(=O)(=O)Cc1ccccc1Cl (stereo unspecified)	1.1	-34	-7	1.3	nt	nt
COc1ccc(OCCCC(=O)Nc2cc(Cl)ccc2-n2cncn2)cc1	1.1	-5	-8	1	nt	nt
O=C(Cn1cnc2ccccc2c1=O)N/N=C/c1ccc(Br)cc1	0.84	14	16	0.86	nt	nt
Cn1c(/C=N/Nc2nc3ccccc3[nH]2)nc2ccccc21	0.58	-16	42*	1.2	14	0.9
Cc1ccc(N2CCN(C(=O)CCc3nc4ccccc4[nH]3)CC2)c(C)c1	1.4	-6	-41	1.1	-166	2.7*
CCN(CC)c1nc(OCCNC(=O)Nc2ccccc2)nc(N(CC)CC)n1	2.5*	-11	-148	1.1	-42	1.4
COc1ccc(Cn2c(C)c(C)c(C#N)c2NC(=O)Nc2cccc(C)c2)cc1	2.2*	-4	-118	1	-9	1.1
O=C1NC(=S)S/C1=C/c1ccc(N2CCOCC2)o1	0.47	15	53*	0.85	-2	1
Cc1ccc(-c2csc(N3CCC(NS(=O)(=O)c4ccc5c(c4)OCCO5)CC3)n2)cc1	1.1	2	-14	0.97	-6	1.1
N#CCC(=O)c1ccccc1Oc1ccc(Cl)cc1	0.92	-22	8	1.2	11	0.9
Cc1cc(C)cc(NC(=S)NCc2ccc3[nH]c4c(c3c2)CCCC4)c1	2.8*	10	-175	0.9	12	0.9
Fc1ccc(N2CCN(Cc3c[nH]c4ccccc34)CC2)cc1	1	38*	-1	0.62	nt	nt
O=C(N1CCN(c2ccccc2F)CC1)C1(c2cccs2)CCOCC1	1	7	-3	0.93	-275	3.7*
CCOc1ccc2[nH]c3c(NCCC(C)C)ncnc3c2c1	2.2*	-61	-122	1.6	nt	nt
SMILES	mIAP act	hIAP inh	mIAP block	hIAP act	bIAP inh	bIAP activator
CC(C)n1cc(CN2CCC(n3nccc3NC(=O)C3CCCC3)CC2)cn1	1	6	-2	0.94	nt	nt
S=C(Nc1ccc(Cl)c(Cl)c1)NC1CCCCC1	3.2*	0	-220	0.99	11	0.9
Cc1ccc(-n2c(C)cc(C3N=C(N)Nc4nc5ccccc5n43)c2C)c(C)c1 (stereo unspecified)	1.8	-18	-84	1.2	i	7*
Cc1c(CNC(=O)C2CC2)c(-n2cccc2)n(Cc2ccccc2)c1C	1.1	-12	-10	1.1	5	1
CCCn1c(SCC(=O)Nc2cccnc2Cl)n[nH]c1=O	1.1	0	-10	1	nt	nt
COc1cc(Cl)c(C)cc1NC(=O)COC(=O)c1cc[n+]([O-])cc1	1	1	0	0.99	-10	1.1
Cc1cccc(OCCCCCn2ccnc2)c1C	1.1	0	-6	1	-202	3*
S=C(Nc1ccc(Br)cc1)NC1CCCC1	2.1*	-18	-107	1.2	-11	1.1
S=C(NCC1CCCO1)Nc1ccc(Cl)c(Cl)c1 (stereo unspecified)	1.2	2	-18	0.98	10	0.9
CCc1cccc(NC(=O)CCNS(=O)(=O)c2ccc3[nH]c(=O)oc3c2)c1	0.81	13	19	0.87	nt	nt
COc1ccccc1NC(=S)NC(=O)/C=C/c1ccco1	0.58	9	42*	0.91	5	1
CC[C@]12c3[nH]c4cc(-c5ccco5)ccc4c3CCN1C(=O)[C@@H](CC(=O)NCc1cccc(C(F)(F)F)c1)C[C@@H]2C(=O)N1CCN(C(=O)c2ccco2)CC1	0.98	nt	2	nt	nt	nt
COc1ccc(CN2CCC(n3nccc3NC(=O)c3cccc(F)c3)CC2)cc1O	0.97	-33	3	1.3	nt	nt
Nc1ccc(S(=O)(=O)NNC(=O)C(=O)NNc2ccccn2)cc1	0.73	-166	27	2.7*	-30	1.3
O=C(N/N=C/c1cccc(O)c1)c1cc(-c2ccccc2)nc2ccccc12	0.87	-2	13	1	nt	nt
O=C(NCCc1ccccc1)c1n[nH]c2ccccc12	1	19	-2	0.81	-96	2*
CC(/C=N/NC(=O)Cn1cnc2ccccc21)=C\c1ccccc1	0.92	-6	8	1.1	12	0.9
CC(NC(=S)NCCc1ccccc1)C(c1cccs1)N1CCN(Cc2ccccc2)CC1 (stereo unspecified)	5.3*	-12	-430	1.1	nt	0.3
O=C(NC1CC2CCC(C1)N2C(=O)NC1CCCCC1)NC12CC3CC(CC(C3)C1)C2 (stereo unspecified)	1.1	-1	-7	1	-87	1.9
CCN(CC)c1ccc2cc(-c3nc4ccccc4[nH]3)c(=O)oc2c1	1.4	15	-40	0.85	-68	1.7
S=C(NCc1ccc2[nH]c3c(c2c1)CCCC3)Nc1ccccc1	2.2*	0	-123	1	13	0.9
Cc1cc(C(=O)N2CCCC(Nc3ccccc3)C2)c2ccc(F)cc2n1 (stereo unspecified)	0.96	13	4	0.87	nt	nt
C[C@H](CO)N1C[C@H](C)[C@@H](CN(C)S(C)(=O)=O)Oc2ccc(NC(=O)Nc3ccc(C(F)(F)F)cc3)cc2C1=O	2.3*	-4	-126	1	nt	nt
O=C1CC(c2ccccc2)Oc2cc(O)cc(O)c21 (stereo unspecified)	0.98	-3	2	1	nt	nt
O=C(NC(=S)N1CCCCC1)C12CC3CC(CC(C3)C1)C2	0.98	-14	2	1.1	26	0.7
O=C(NC(=S)NNC(=O)c1cc2ccccc2cc1O)c1ccco1	0.65	-124	35	2.2*	8	0.9

Source: PubChem (Sanford-Burnham Center for Chemical Genomics)
